Each block holds one compound with its values, some of them ahead of it. Active and inactive are the calls of the source. The calls are words filed in the database; no cut-off is given here.
Assays:
N2a = assay: Anti-synaptotoxic activity against mouse Neuro-2a cells assessed as inhibition of amyloid beta (1 to 42)-induced cytotoxicity by MTT-based Trafficking assay; type: functional
[1] = biological target: Sigma intracellular receptor 2 (Homo sapiens, UniProt Q5BJF2); assay: Binding affinity to Sigma 2-receptor (unknown origin)
[2] = Half life in mouse liver microsomes; type: ADME, Microsome
[3] = Ratio of AUC in Brain to AUC in plasma; type: ADME, cell-free; conditions: brain and plasma; read-out: Ratio AUC
[4] = Ratio of drug level in brain to plasma measured after 24 hrs; type: ADME, cell-free; conditions: brain and plasma, read-out: BPR
[5] = biological target: Voltage-gated inwardly rectifying potassium channel KCNH2 (Homo sapiens, UniProt Q12809)
[6] = Unbound brain-to-plasma concentration ratio measured after 24 hrs; type: ADME, cell-free; conditions: brain and plasma, read-out: K(p,uu,brain)
[7] = Free drug level in brain; type: ADME, tissue-based
[8] = Free drug level in plasma; type: ADME, cell-free
[9] = Efflux ratio of apparent permeability from basolateral to apical membrane over apical to basolateral membrane in human Caco2 cells; type: ADME, cell-based; conditions: Caco-2
[10] = Prevention of vesicular membrane trafficking in Sprague-Dawley rat neurons assessed as inhibition of amyloid beta oligomer binding to […] receptor at 10 uM pretreated with compounds followed by amyloid beta oligomer challenge and measured after 1 hr by ELISA relative to control; type: functional; conditions: Neuron
[11] = Reversal of amyloid beta oligomer-induced vesicular membrane trafficking in Sprague-Dawley rat neurons at 1 uM pretreated with amyloid beta oligomer for 1 hr followed by compound treatment by ELISA relative to control; type: functional; conditions: Neuron
[12] = Prevention of vesicular membrane trafficking in Sprague-Dawley rat neurons assessed as inhibition of amyloid beta oligomer binding to […] receptor pretreated with compounds followed by amyloid beta oligomer challenge and measured after 1 hr by ELISA; type: functional, tissue-based; conditions: neuron
[13] = Reversal of amyloid beta oligomer-induced vesicular membrane trafficking in Sprague-Dawley rat neurons pretreated with amyloid beta oligomer for 1 hr followed by compound treatment by ELISA; type: functional, tissue-based; conditions: neuron
[14] = Cognitive enhancing effect in non-transgenic mouse assessed as swimming length measured after 1 day by Morris Water maze method (reference value: 3791 +/-150 cm); type: ADME; conditions: buffer, 24 h
[15] = Cognitive enhancing effect in non-transgenic mouse assessed as swimming length measured after 2 day by Morris Water maze method (reference value: 2666 +/-294 cm); type: ADME; conditions: buffer, 48 h
[16] = Cognitive enhancing effect in non-transgenic mouse assessed as swimming length measured after 3 days by Morris Water maze method (reference value: 2173 +/-213 cm); type: ADME; conditions: buffer, 72 h, time 3 day
[17] = Cognitive enhancing effect in non-transgenic mouse assessed as swimming length measured after 4 days by Morris Water maze method (reference value: 1797 +/-219 cm); type: ADME; conditions: buffer, 96 h, time 4 day
[18] = Cognitive enhancing effect in transgenic hAPP Swe/Ldn mouse assessed as swimming length measured after 1 day by Morris Water maze method (reference value: 3518 +/-138 cm); type: ADME; conditions: buffer, 24 h
[19] = Cognitive enhancing effect in transgenic hAPP Swe/Ldn mouse assessed as swimming length measured after 2 day by Morris Water maze method (reference value: 3252 +/-329 cm); type: ADME; conditions: buffer, 48 h
[20] = Cognitive enhancing effect in transgenic hAPP Swe/Ldn mouse assessed as swimming length measured after 3 days by Morris Water maze method (reference value: 2854 +/-267 cm); type: ADME; conditions: buffer, 72 h, time 3 day
[21] = Cognitive enhancing effect in transgenic hAPP Swe/Ldn mouse assessed as swimming length measured after 4 days by Morris Water maze method (reference value: 2426 +/-287 cm); type: ADME; conditions: buffer, 96 h, time 4 day
[22] = Improvement in learning and spatial memory in non-transgenic mouse assessed as spontaneous alteration measured by Y-maze method (reference value: 62.6 +/-3.7%); type: ADME
[23] = Improvement in learning and spatial memory in transgenic hAPP Swe/Ldn mouse assessed as spontaneous alteration measured by Y-maze method (reference value: 56.1 +/-2.8%); type: ADME
[24] = Cognitive enhancing effect in non-transgenic mouse assessed as restoration of freezing time measured by Contextual fear conditioning test (reference value: 52 +/-5%); type: ADME
[25] = Cognitive enhancing effect in transgenic hAPP Swe/Ldn mouse assessed as restoration of freezing time measured by Contextual fear conditioning test (reference value: 32 +/-6%); type: ADME
Mus musculus = assay: Induction of amyloid beta oligomer release in interstitial brain fluid in iv dosed transgenic hAPP Swe/Ldn mouse; type: functional, organism-based
Procedure, shortened: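 Compound given intravenously to live transgenic mice. Microelectrodes coated with antibodies to total Aβ or to Aβ oligomers were inserted into the brain, and soluble Aβ in interstitial fluid was measured minute by minute.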

Sequence of Voltage-gated inwardly rectifying potassium channel KCNH2 (Q12809 whole entry): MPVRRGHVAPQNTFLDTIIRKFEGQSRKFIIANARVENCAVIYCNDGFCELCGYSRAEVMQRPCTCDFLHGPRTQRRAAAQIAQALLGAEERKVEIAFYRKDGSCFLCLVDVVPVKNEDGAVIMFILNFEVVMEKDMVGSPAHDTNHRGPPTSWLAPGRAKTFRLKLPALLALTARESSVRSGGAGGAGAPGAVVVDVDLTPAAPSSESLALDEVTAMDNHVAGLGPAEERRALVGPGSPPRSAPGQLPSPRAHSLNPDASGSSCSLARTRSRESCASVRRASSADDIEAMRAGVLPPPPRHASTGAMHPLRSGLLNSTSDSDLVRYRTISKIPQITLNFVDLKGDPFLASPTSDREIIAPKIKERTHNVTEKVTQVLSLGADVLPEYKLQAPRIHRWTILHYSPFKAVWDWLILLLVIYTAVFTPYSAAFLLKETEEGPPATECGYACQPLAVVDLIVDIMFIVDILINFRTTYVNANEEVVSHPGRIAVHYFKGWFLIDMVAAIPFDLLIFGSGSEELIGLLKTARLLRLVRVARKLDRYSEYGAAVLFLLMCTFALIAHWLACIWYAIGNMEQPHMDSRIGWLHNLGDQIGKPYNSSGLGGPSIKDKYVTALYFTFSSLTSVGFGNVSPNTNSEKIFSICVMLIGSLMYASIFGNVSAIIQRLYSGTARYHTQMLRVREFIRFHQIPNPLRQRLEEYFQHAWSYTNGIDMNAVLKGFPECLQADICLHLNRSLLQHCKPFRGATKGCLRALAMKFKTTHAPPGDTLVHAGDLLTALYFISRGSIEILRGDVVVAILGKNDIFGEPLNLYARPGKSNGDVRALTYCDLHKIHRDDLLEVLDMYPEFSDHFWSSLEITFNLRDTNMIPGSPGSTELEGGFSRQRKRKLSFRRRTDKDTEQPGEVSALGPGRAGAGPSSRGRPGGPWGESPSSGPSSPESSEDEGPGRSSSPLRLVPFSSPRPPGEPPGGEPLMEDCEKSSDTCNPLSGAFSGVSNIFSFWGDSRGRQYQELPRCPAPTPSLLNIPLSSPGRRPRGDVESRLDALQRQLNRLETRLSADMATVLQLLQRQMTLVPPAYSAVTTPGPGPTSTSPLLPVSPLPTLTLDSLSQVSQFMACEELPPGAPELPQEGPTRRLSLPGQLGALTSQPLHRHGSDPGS
Sequence of Sigma intracellular receptor 2 (Q5BJF2 whole entry): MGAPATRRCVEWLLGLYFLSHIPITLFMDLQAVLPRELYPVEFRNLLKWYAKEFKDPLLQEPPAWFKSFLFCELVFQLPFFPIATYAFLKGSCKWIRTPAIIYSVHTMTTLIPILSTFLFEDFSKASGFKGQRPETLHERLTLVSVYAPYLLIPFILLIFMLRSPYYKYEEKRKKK

half-life [2]: 33 min | Kp at 24 h [4]: 8.2
SMILES: C[C@H](CCc1ccc(Cl)c(Cl)c1)NCc1ccc(C(F)(F)F)cc1
Activity (N2a): 2 µM | EC50 [5]: 4.4 µM

Ki [1]: 0.12 µM | half-life [2]: 53 min
SMILES: C[C@@H](CCc1ccc(Cl)c(Cl)c1)NCc1ccc(C(F)(F)F)cc1
Activity (N2a): 11.7 µM | EC50 [5]: 1.1 µM

half-life [2]: 27 min | Kp at 24 h [4]: 2
SMILES: C[C@H](CCc1ccc(Cl)cc1)NCc1ccc(C(F)(F)F)cc1
Activity (N2a): 5.7 µM | EC50 [5]: 0.78 µM

half-life [2]: 16 min
SMILES: COc1cc(CC[C@@H](C)N2Cc3cccc(F)c3C2)ccc1O
Activity (N2a): 0.25 µM

Ki [1]: 0.00044 µM | half-life [2]: 61 min
SMILES: COc1cc2c(cc1OC)CN([C@H](C)CCc1ccc(Cl)c(Cl)c1)C2
Activity (N2a): 0.7 µM | EC50 [5]: 0.29 µM

Continued, compound first:

SMILES: CC(C)Oc1cc(CCC(C)(C)N2Cc3cccc(F)c3C2)ccc1O
Activity (N2a): 0.25 µM | Ki [1]: 0.011 µM | half-life [2]: 4 min | Kp [3]: 5.64 | Kp at 24 h [4]: 5.4 | EC50 [5]: 9.6 µM

SMILES: CC(C)(C)Oc1cc(CCC(C)(C)N2Cc3ccc(S(C)(=O)=O)cc3C2)ccc1O
Activity (N2a): 0.31 µM | Ki [1]: 0.0085 µM | half-life [2]: 45 min | Kp [3]: 2.51 | Kp at 24 h [4]: 5.7 | Kp uu at 24 h [6]: 6.75 | fraction unbound [7]: 0.13 | fraction unbound [8]: 0.05 | efflux ratio [9]: 0.95 | inhibition at 10 µM [10]: 71% | inhibition at 1 µM [11]: 88% | EC50 [12]: 6.8 µM | EC50 [13]: 0.358 µM | Activity [14]: 3317 cm | Activity [15]: 2739 cm | Activity [16]: 2262 cm | Activity [17]: 2008 cm | Activity [18]: 3230 cm | Activity [19]: 2332 cm | Activity [20]: 1987 cm | Activity [21]: 1611 cm | Activity [22]: 65.3% | Activity [23]: 58.5% | Activity [24]: 51% | Activity [25]: 45% | Activity (Mus musculus): Active | EC50 [5]: 26 µM

SMILES: COc1cc(CCC(C)NCc2ccc(C(F)(F)F)cc2)ccc1O (configuration not stated)
Activity (N2a): 2.2 µM

From ChEMBL document CHEMBL4837254, “Discovery of Investigational Drug CT1812, an Antagonist of the Sigma-2 Receptor Complex for Alzheimer's Disease” (ACS Med Chem Lett, 2021)
